Measurements reported in ChEMBL document CHEMBL1821564, “3-Acetyl-2,5-diaryl-2,3-dihydro-1,3,4-oxadiazoles: a new scaffold for the selective inhibition of monoamine oxidase B” (J Med Chem, 2011).

Tests used:
[1] = biological target: T1, Amine oxidase [flavin-containing] A (Homo sapiens, UniProt P21397); assay: Inhibition of human recombinant MAO-A activity expressed in BTI-TN-5B1-4 insect cells at 100 uM using p-tyramine substrate by Amplex Red MAO assay; conditions: bti-tn-5b1-4, 100 µM
T1 sequence (P21397 whole entry): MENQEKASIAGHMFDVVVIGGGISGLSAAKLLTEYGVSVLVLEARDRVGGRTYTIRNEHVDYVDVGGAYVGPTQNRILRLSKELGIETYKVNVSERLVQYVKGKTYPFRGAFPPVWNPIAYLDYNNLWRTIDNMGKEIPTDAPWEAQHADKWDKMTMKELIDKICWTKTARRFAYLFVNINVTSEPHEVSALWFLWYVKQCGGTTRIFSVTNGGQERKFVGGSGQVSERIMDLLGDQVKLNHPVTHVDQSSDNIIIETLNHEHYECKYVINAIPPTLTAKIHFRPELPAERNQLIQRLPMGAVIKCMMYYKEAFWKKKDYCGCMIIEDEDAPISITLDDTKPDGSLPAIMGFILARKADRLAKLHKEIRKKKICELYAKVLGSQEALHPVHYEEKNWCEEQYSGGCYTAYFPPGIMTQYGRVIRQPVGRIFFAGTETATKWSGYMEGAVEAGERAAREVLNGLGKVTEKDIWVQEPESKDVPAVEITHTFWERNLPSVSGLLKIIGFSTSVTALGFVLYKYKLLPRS
How it was run: (§1)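 Microsomal hMAO-A or hMAO-B from baculovirus-infected BTI-TN-5B1-4 insect cells, with p-tyramine substrate. H2O2 production was read with the Amplex Red reagent. Highest concentration tested was 100 μM, limited by precipitation. Compounds were checked for no direct reaction with Amplex Red. IC50 is the mean ± SEM of five experiments.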

[2] = biological target: T2, Amine oxidase [flavin-containing] B (Homo sapiens, UniProt P27338); assay: Inhibition of human recombinant MAO-B expressed in BTI-TN-5B1-4 insect cells at 100 uM using p-tyramine substrate by Amplex Red MAO assay; conditions: bti-tn-5b1-4, 100 µM; how it was run: as §1
T2 sequence (P27338 whole entry): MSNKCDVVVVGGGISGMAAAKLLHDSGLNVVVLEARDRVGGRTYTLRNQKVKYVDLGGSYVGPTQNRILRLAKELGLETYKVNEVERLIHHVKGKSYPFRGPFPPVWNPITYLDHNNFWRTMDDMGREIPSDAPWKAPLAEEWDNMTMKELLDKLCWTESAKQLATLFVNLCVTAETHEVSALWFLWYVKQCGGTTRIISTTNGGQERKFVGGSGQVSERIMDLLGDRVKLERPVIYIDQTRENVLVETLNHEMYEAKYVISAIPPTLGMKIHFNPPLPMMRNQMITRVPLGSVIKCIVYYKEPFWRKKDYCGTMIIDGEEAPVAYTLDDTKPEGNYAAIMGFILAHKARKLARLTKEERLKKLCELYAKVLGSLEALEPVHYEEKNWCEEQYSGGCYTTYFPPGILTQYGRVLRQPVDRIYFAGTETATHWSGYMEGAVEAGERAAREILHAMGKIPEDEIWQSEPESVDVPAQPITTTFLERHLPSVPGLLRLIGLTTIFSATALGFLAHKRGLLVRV

[3] = biological target: T2, Amine oxidase [flavin-containing] B; assay: Inhibition of human recombinant MAO-B expressed in BTI-TN-5B1-4 insect cells using p-tyramine substrate by Amplex Red MAO assay; how it was run: as §1
[4] = organism: Homo sapiens; assay: Selectivity index, ratio of IC50 for human recombinant MAO-A to IC50 for human recombinant MAO-B

SMILES | inhibition (INH) [1] | inhibition (INH) [2] | IC50 ([3]; bti-tn-5b1-4) [µM] | IC50 [3] [µM] | Ratio IC50 [4]
CC(=O)N1N=C(c2ccc(C)cc2)OC1c1ccccc1 (stereo not given) | Not Active | Not Active | – | – | –
CC(=O)N1N=C(c2ccccc2)OC1c1ccc(N(C)C)cc1 (stereo not given) | Not Active | Not Active | – | – | –
CC(=O)N1N=C(c2ccncc2)OC1c1ccccc1 (stereo not given) | Not Active | Not Active | – | – | –
CC(=O)N1N=C(c2ccc(Br)cc2)OC1c1ccc(Cl)cc1 (racemic) [listing 1 of 2 here] | – | – | 0.221 | – | –
COc1ccc(C2OC(c3ccc(C)cc3)=NN2C(C)=O)cc1 (stereo not given) | Not Active | – | – | 74.7 | > 1.34
CC(=O)N1N=C(c2ccc(Br)cc2)OC1c1ccc(Cl)cc1 (stereo in doubt; 4s) [listing 1 of 2 here] | – | – | – | – | > 453
CC(=O)N1N=C(c2ccc(C)cc2)OC1c1ccc(N(C)C)cc1 (stereo not given) | Not Active | Not Active | – | – | –
CC(=O)N1N=C(c2ccc(C)cc2)OC1c1ccc(C)cc1 (stereo not given) | Not Active | – | – | 66.6 | > 1.5
CC(=O)N1N=C(c2ccc(Cl)cc2)O[C@@H]1c1ccc(Cl)cc1 | Not Active | – | – | 0.101 | > 994
CC(=O)N1N=C(c2ccccc2)OC1c1ccc(Cl)cc1 (stereo not given) | Not Active | Not Active | – | – | –
COc1ccc(C2OC(c3ccncc3)=NN2C(C)=O)cc1 (stereo not given) | Not Active | Not Active | – | – | –
CC(=O)N1N=C(c2ccc(C)cc2)OC1c1ccc(Cl)cc1 (stereo not given) | Not Active | Not Active | – | – | –
CC(=O)N1N=C(c2ccccc2)OC1c1ccc(C)cc1 (racemic) [listing 1 of 2 here] | – | – | – | – | > 5.2
CC(=O)N1N=C(c2ccc(Br)cc2)OC1c1ccc(Cl)cc1 (racemic) [listing 2 of 2 here] | – | – | – | – | > 453
CC(=O)N1N=C(c2ccccc2)OC1c1ccc(C)cc1 (stereo in doubt; 4y) [listing 1 of 2 here] | – | – | – | – | > 5.2
CC(=O)N1N=C(c2ccccc2)OC1c1ccc([N+](=O)[O-])cc1 (stereo not given) | Not Active | Not Active | – | – | –
CC(=O)N1N=C(c2ccccc2)OC1c1ccccc1 (stereo not given) | Not Active | Not Active | – | – | –
CC(=O)N1N=C(c2ccccc2)OC1c1ccc(C)cc1 (racemic) [listing 2 of 2 here] | – | – | 19.4 | – | –
CC(=O)N1N=C(c2ccc(Br)cc2)O[C@H]1c1ccc(Cl)cc1 | Not Active | Not Active | – | – | –
CC(=O)N1N=C(c2ccncc2)OC1c1ccc(C)cc1 (stereo not given) | Not Active | Not Active | – | – | –

SMILES | inhibition (INH) [1] | inhibition (INH) [2] | IC50 ([3]; bti-tn-5b1-4) [µM] | IC50 [3] [µM] | Ratio IC50 [4]
CC(=O)N1N=C(c2ccncc2)OC1c1ccc(Cl)cc1Cl (stereo not given) | Not Active | Not Active | – | – | –
COc1ccc(C2OC(c3ccccc3)=NN2C(C)=O)cc1 (stereo not given) | Not Active | – | – | 5.16 | > 19
CC(=O)N1N=C(c2ccccc2)O[C@H]1c1ccc(C)cc1 | Not Active | Not Active | – | – | –
CC(=O)N1N=C(c2ccccc2)OC1c1ccc(C)cc1 (stereo in doubt; 4y) [listing 2 of 2 here] | Not Active | – | – | 19.4 | –
CC(=O)N1N=C(c2ccc(C)cc2)OC1c1ccc(Cl)cc1Cl (stereo not given) | Not Active | Not Active | – | – | –
CC(=O)N1N=C(c2ccc(Br)cc2)O[C@@H]1c1ccc(Cl)cc1 | Not Active | – | – | 0.0825 | > 1210
CC(=O)N1N=C(c2ccccc2)OC1c1ccc(F)cc1 (stereo not given) | Not Active | – | – | 9.53 | > 10
CC(=O)N1N=C(c2ccc([N+](=O)[O-])cc2)OC1c1ccc(Cl)cc1 (stereo not given) | Not Active | – | – | 0.122 | > 822
COc1ccc(C2=NN(C(C)=O)C(c3ccc(Cl)cc3)O2)cc1 (stereo not given) | Not Active | Not Active | – | – | –
COc1ccc(C2OC(c3ccc(C)cc3)=NN2C(C)=O)cc1OC (stereo not given) | Not Active | Not Active | – | – | –
CC(=O)N1N=C(c2ccc(Br)cc2)OC1c1ccc(Cl)cc1 (stereo in doubt; 4s) [listing 2 of 2 here] | Not Active | – | – | 0.221 | –
CC(=O)N1N=C(c2ccc(Cl)cc2)OC1c1ccc(Cl)cc1 (racemic) [listing 1 of 2 here] | – | – | – | – | > 867
CC(=O)N1N=C(c2ccc(Cl)cc2)OC1c1ccc(Cl)cc1 (stereo in doubt; 4p) [listing 1 of 2 here] | – | – | – | – | > 867
CC(=O)N1N=C(c2ccc(Cl)cc2)O[C@H]1c1ccc(Cl)cc1 | Not Active | Not Active | – | – | –
COc1ccc(C2OC(c3ccncc3)=NN2C(C)=O)cc1OC (stereo not given) | Not Active | Not Active | – | – | –
CC(=O)N1N=C(c2ccc(Cl)cc2)OC1c1ccc(Cl)cc1 (racemic) [listing 2 of 2 here] | – | – | 0.115 | – | –
CC(=O)N1N=C(c2ccccc2)O[C@@H]1c1ccc(C)cc1 | Not Active | – | – | 8.46 | > 12
CC(=O)N1N=C(c2ccc(Cl)cc2)OC1c1ccc(Cl)cc1 (stereo in doubt; 4p) [listing 2 of 2 here] | Not Active | – | – | 0.115 | –
CC(=O)N1N=C(c2ccncc2)OC1c1ccc(Cl)cc1 (stereo not given) | Not Active | Not Active | – | – | –
CC(=O)N1N=C(c2ccncc2)OC1c1ccc(N(C)C)cc1 (stereo not given) | Not Active | – | – | 46.8 | > 2.14
